Calls of active or inactive are those of the source.

Sequence of Cholinesterase (Homo sapiens) (P06276 whole entry): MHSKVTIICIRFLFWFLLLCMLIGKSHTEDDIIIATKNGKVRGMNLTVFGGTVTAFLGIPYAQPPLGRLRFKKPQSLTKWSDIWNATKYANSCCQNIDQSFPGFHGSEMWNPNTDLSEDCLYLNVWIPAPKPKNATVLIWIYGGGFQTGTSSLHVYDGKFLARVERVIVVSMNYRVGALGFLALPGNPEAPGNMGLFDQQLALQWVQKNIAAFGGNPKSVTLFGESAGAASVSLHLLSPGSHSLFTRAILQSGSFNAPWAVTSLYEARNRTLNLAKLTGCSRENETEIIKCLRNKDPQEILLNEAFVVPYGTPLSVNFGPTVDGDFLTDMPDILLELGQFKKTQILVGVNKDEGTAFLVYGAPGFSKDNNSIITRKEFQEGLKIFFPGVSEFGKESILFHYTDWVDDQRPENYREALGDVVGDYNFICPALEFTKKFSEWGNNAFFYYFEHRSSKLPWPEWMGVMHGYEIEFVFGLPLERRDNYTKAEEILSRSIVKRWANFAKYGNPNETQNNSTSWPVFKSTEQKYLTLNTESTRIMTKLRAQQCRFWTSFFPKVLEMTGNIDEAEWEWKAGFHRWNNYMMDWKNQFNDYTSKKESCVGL
Sequence of Acetylcholinesterase (Homo sapiens) (P22303 whole entry): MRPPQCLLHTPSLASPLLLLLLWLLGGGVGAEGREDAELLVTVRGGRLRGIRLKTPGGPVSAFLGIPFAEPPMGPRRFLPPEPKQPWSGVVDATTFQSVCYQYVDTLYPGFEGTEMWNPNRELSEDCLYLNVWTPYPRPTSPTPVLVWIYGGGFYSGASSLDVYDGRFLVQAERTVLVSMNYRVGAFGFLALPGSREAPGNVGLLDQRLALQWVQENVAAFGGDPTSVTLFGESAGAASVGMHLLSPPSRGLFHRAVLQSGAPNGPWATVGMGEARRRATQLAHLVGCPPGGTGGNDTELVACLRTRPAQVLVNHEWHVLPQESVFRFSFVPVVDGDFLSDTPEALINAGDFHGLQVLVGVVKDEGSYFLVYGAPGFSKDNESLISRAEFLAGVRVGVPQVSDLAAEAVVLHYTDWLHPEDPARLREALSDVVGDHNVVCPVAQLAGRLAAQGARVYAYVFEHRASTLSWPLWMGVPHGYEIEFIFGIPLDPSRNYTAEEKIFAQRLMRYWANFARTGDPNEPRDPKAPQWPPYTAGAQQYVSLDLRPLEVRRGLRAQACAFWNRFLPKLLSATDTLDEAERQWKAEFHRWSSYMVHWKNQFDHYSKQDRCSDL

Target in the first assay: not listed separately
Briefly: Inhibition of human intestinal CE-mediated O-nitrophenyl acetate hydrolysis by spectrophotometry. An outline of the steps:
(§1)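 Enzyme activity read spectrophotometrically as release of o-nitrophenol from o-nitrophenyl acetate across increasing inhibitor concentrations. Inhibitors were freshly dissolved in DMSO, typically as 10mM stocks. Fractional inhibition was plotted against inhibitor concentration and fitted to a partial-inhibition equation including Ks, α and β. Inhibition mode was chosen by Akaike's information criteria, and Ki was taken from the best-fit model.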
Molecule `Cc1c(C)c(NS(=O)(=O)c2cccc(Cl)c2)c(C)c(C)c1NS(=O)(=O)c1cccc(Cl)c1` registered a Ki of 2060 nM.

`Cc1ccc(S(=O)(=O)Nc2ccc(NS(=O)(=O)c3ccc(F)c(F)c3)cc2)cc1` displayed a Ki of 194 nM.

In turn, `O=C(O)c1ccc(S(=O)(=O)Nc2ccc(NS(=O)(=O)c3ccc(F)cc3)cc2)cc1` returned a Ki of more than 100000 nM.

`O=S(=O)(Nc1ccc(NS(=O)(=O)c2cccc(Cl)c2Cl)cc1)c1cccc(Cl)c1Cl` came in with a Ki of 268 nM.

`O=S(=O)(Nc1ccc(NS(=O)(=O)c2ccc(F)c(F)c2)cc1)c1ccc(F)c(F)c1` yielded a Ki of 160 nM. Compared with the last molecule, the Ki is about 1.7-fold lower.

Molecule `O=S(=O)(Nc1ccc(NS(=O)(=O)c2ccc(Cl)cc2)cc1)c1ccc(F)cc1` registered a Ki of 200 nM.

`Cc1ccc(S(=O)(=O)Nc2ccc(NS(=O)(=O)c3cc(F)ccc3F)cc2)cc1` displayed a Ki of 467 nM.

Molecule `Cc1ccc(C)c(S(=O)(=O)Nc2ccc(NS(=O)(=O)c3ccc(F)cc3)cc2)c1` came in with a Ki of 240 nM.

The molecule `O=S(=O)(Nc1cc(Br)c(NS(=O)(=O)c2ccccc2)cc1Br)c1ccccc1` displayed a Ki of more than 100000 nM.

`O=S(=O)(Nc1cc(Cl)c(NS(=O)(=O)c2ccc(Cl)cc2)cc1Cl)c1ccc(Cl)cc1` gave a Ki of 455 nM.

In turn, `O=S(=O)(Nc1ccc(NS(=O)(=O)c2cc(Cl)cc(Cl)c2)cc1)c1cc(Cl)cc(Cl)c1` gave a Ki of 385 nM.

Turning to `O=S(=O)(Nc1ccc(NS(=O)(=O)c2ccccc2)c(Cl)c1)c1ccccc1`, affinity was put at a Ki of 696 nM.

In turn, `Cc1ccc(C(=O)O)cc1S(=O)(=O)Nc1ccc(NS(=O)(=O)c2ccc(F)cc2)cc1` returned a Ki of 693 nM.

In turn, `Cc1ccc(S(=O)(=O)Nc2ccc(NS(=O)(=O)c3ccc(Cl)cc3)cc2)cc1` returned a Ki of 161 nM.

Turning to `Cc1ccc(S(=O)(=O)Nc2ccc(NS(=O)(=O)c3ccc(F)cc3F)cc2)cc1`, the affinity corresponds to a Ki of 385 nM. This Ki lies about 2.4-fold higher than the previous one.

For the next assay, the target named is T1, Liver carboxylesterase 1 (Homo sapiens, UniProt P23141).
T1 sequence (P23141 whole entry): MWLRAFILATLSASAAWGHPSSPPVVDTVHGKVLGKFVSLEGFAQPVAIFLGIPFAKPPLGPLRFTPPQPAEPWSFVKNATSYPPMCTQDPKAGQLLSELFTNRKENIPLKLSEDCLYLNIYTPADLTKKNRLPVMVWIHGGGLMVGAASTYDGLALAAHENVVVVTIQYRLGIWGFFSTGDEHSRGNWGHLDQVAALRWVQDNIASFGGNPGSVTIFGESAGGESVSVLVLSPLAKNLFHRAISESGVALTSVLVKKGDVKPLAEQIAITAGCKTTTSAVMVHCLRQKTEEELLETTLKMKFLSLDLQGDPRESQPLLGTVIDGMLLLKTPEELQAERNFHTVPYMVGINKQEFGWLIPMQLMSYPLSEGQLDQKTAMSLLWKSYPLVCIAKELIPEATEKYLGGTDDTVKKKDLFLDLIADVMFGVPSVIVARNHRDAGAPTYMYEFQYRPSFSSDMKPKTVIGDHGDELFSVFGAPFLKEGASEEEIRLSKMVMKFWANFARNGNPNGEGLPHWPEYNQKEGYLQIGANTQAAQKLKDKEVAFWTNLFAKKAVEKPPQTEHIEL
Briefly: Inhibition of human liver CE1-mediated O-nitrophenyl acetate hydrolysis by spectrophotometry. The essentials:
as §1
On to `Cc1c(C)c(NS(=O)(=O)c2cccc(Cl)c2)c(C)c(C)c1NS(=O)(=O)c1cccc(Cl)c1`, for which the Ki is more than 100000 nM.

As for `Cc1ccc(S(=O)(=O)Nc2ccc(NS(=O)(=O)c3ccc(F)c(F)c3)cc2)cc1`, the Ki was more than 100000 nM.

Molecule `O=C(O)c1ccc(S(=O)(=O)Nc2ccc(NS(=O)(=O)c3ccc(F)cc3)cc2)cc1` displayed a Ki of more than 100000 nM.

Regarding `O=S(=O)(Nc1ccc(NS(=O)(=O)c2cccc(Cl)c2Cl)cc1)c1cccc(Cl)c1Cl`, the Ki was more than 100000 nM.

With `O=S(=O)(Nc1ccc(NS(=O)(=O)c2ccc(F)c(F)c2)cc1)c1ccc(F)c(F)c1`, the Ki is more than 100000 nM.

The molecule `O=S(=O)(Nc1ccc(NS(=O)(=O)c2ccc(Cl)cc2)cc1)c1ccc(F)cc1` yielded a Ki of more than 100000 nM.

Turning to `Cc1ccc(S(=O)(=O)Nc2ccc(NS(=O)(=O)c3cc(F)ccc3F)cc2)cc1`, the Ki was more than 100000 nM.

`Cc1ccc(C)c(S(=O)(=O)Nc2ccc(NS(=O)(=O)c3ccc(F)cc3)cc2)c1`: the inhibition constant (Ki) is more than 100000 nM.

Molecule `O=S(=O)(Nc1cc(Br)c(NS(=O)(=O)c2ccccc2)cc1Br)c1ccccc1` registered a Ki of more than 100000 nM.

The molecule `O=S(=O)(Nc1cc(Cl)c(NS(=O)(=O)c2ccc(Cl)cc2)cc1Cl)c1ccc(Cl)cc1` registered a Ki of more than 100000 nM.

`O=S(=O)(Nc1ccc(NS(=O)(=O)c2cc(Cl)cc(Cl)c2)cc1)c1cc(Cl)cc(Cl)c1` had a Ki of more than 100000 nM.

`O=S(=O)(Nc1ccc(NS(=O)(=O)c2ccccc2)c(Cl)c1)c1ccccc1` displayed a Ki of more than 100000 nM.

For `Cc1ccc(C(=O)O)cc1S(=O)(=O)Nc1ccc(NS(=O)(=O)c2ccc(F)cc2)cc1`, the Ki is more than 100000 nM.

Molecule `Cc1ccc(S(=O)(=O)Nc2ccc(NS(=O)(=O)c3ccc(Cl)cc3)cc2)cc1` gave a Ki of more than 100000 nM.

Take `Cc1ccc(S(=O)(=O)Nc2ccc(NS(=O)(=O)c3ccc(F)cc3F)cc2)cc1`: the Ki was more than 100000 nM.

Another assay has as its target Acetylcholinesterase (Homo sapiens) (UniProt P22303). Put plainly: Inhibition of human AchE using acetylthiocholine as substrate by spectrophotometric multiwell plate assay.
For the molecule `Cc1c(C)c(NS(=O)(=O)c2cccc(Cl)c2)c(C)c(C)c1NS(=O)(=O)c1cccc(Cl)c1`, the outcome was inactive.

On to `Cc1ccc(S(=O)(=O)Nc2ccc(NS(=O)(=O)c3ccc(F)c(F)c3)cc2)cc1`, for which the result was inactive.

As to `O=C(O)c1ccc(S(=O)(=O)Nc2ccc(NS(=O)(=O)c3ccc(F)cc3)cc2)cc1`, the result was inactive.

With `O=S(=O)(Nc1ccc(NS(=O)(=O)c2cccc(Cl)c2Cl)cc1)c1cccc(Cl)c1Cl`, the result was inactive.

As for `O=S(=O)(Nc1ccc(NS(=O)(=O)c2ccc(F)c(F)c2)cc1)c1ccc(F)c(F)c1`, the result was inactive.

Turning to `O=S(=O)(Nc1ccc(NS(=O)(=O)c2ccc(Cl)cc2)cc1)c1ccc(F)cc1`, the result was inactive.

`Cc1ccc(S(=O)(=O)Nc2ccc(NS(=O)(=O)c3cc(F)ccc3F)cc2)cc1`: the outcome was inactive.

With `Cc1ccc(C)c(S(=O)(=O)Nc2ccc(NS(=O)(=O)c3ccc(F)cc3)cc2)c1`, the outcome was inactive.

For the molecule `O=S(=O)(Nc1cc(Br)c(NS(=O)(=O)c2ccccc2)cc1Br)c1ccccc1`, the outcome was inactive.

Turning to `O=S(=O)(Nc1cc(Cl)c(NS(=O)(=O)c2ccc(Cl)cc2)cc1Cl)c1ccc(Cl)cc1`, the outcome was inactive.

Turning to `O=S(=O)(Nc1ccc(NS(=O)(=O)c2cc(Cl)cc(Cl)c2)cc1)c1cc(Cl)cc(Cl)c1`, the result was inactive.

As to `O=S(=O)(Nc1ccc(NS(=O)(=O)c2ccccc2)c(Cl)c1)c1ccccc1`, the result was inactive.

For `Cc1ccc(C(=O)O)cc1S(=O)(=O)Nc1ccc(NS(=O)(=O)c2ccc(F)cc2)cc1`, the result was inactive.

As to `Cc1ccc(S(=O)(=O)Nc2ccc(NS(=O)(=O)c3ccc(Cl)cc3)cc2)cc1`, the result was inactive.

On to `Cc1ccc(S(=O)(=O)Nc2ccc(NS(=O)(=O)c3ccc(F)cc3F)cc2)cc1`, for which the result was inactive.

The next assay concerns the target Cholinesterase (Homo sapiens) (UniProt P06276). Briefly: Inhibition of human BchE using butyrylthiocholine as substrate by spectrophotometric multiwell plate assay.
For the molecule `Cc1c(C)c(NS(=O)(=O)c2cccc(Cl)c2)c(C)c(C)c1NS(=O)(=O)c1cccc(Cl)c1`, the outcome was inactive.

As for `Cc1ccc(S(=O)(=O)Nc2ccc(NS(=O)(=O)c3ccc(F)c(F)c3)cc2)cc1`, the outcome was inactive.

Turning to `O=C(O)c1ccc(S(=O)(=O)Nc2ccc(NS(=O)(=O)c3ccc(F)cc3)cc2)cc1`, the outcome was inactive.

Take `O=S(=O)(Nc1ccc(NS(=O)(=O)c2cccc(Cl)c2Cl)cc1)c1cccc(Cl)c1Cl`: the result was inactive.

For `O=S(=O)(Nc1ccc(NS(=O)(=O)c2ccc(F)c(F)c2)cc1)c1ccc(F)c(F)c1`, the result was inactive.

On to `O=S(=O)(Nc1ccc(NS(=O)(=O)c2ccc(Cl)cc2)cc1)c1ccc(F)cc1`, for which the outcome was inactive.

With `Cc1ccc(S(=O)(=O)Nc2ccc(NS(=O)(=O)c3cc(F)ccc3F)cc2)cc1`, the result was inactive.

Regarding `Cc1ccc(C)c(S(=O)(=O)Nc2ccc(NS(=O)(=O)c3ccc(F)cc3)cc2)c1`, the outcome was inactive.

Turning to `O=S(=O)(Nc1cc(Br)c(NS(=O)(=O)c2ccccc2)cc1Br)c1ccccc1`, the outcome was inactive.

`O=S(=O)(Nc1cc(Cl)c(NS(=O)(=O)c2ccc(Cl)cc2)cc1Cl)c1ccc(Cl)cc1`: the result was inactive.

As for `O=S(=O)(Nc1ccc(NS(=O)(=O)c2cc(Cl)cc(Cl)c2)cc1)c1cc(Cl)cc(Cl)c1`, the result was inactive.

On to `O=S(=O)(Nc1ccc(NS(=O)(=O)c2ccccc2)c(Cl)c1)c1ccccc1`, for which the outcome was inactive.

Consider `Cc1ccc(C(=O)O)cc1S(=O)(=O)Nc1ccc(NS(=O)(=O)c2ccc(F)cc2)cc1`, for which the result was inactive.

Regarding `Cc1ccc(S(=O)(=O)Nc2ccc(NS(=O)(=O)c3ccc(Cl)cc3)cc2)cc1`, the outcome was inactive.

In the case of `Cc1ccc(S(=O)(=O)Nc2ccc(NS(=O)(=O)c3ccc(F)cc3F)cc2)cc1`, the outcome was inactive.

As usually defined, the Ki is a measure of affinity in units of concentration, obtained from inhibition or displacement.
